Data as given in ChEMBL document CHEMBL4602689, “Absolute Configuration and Antibiotic Activity of Piceamycin” (J Nat Prod, 2020).
pIC50: −log10 of the molar value. The source made the active and inactive calls. The calls are words filed in the database; no cut-off is given here.

Key:
[1] = system: Enterococcus faecalis; assay: Antibacterial activity against Enterococcus faecalis ATCC 19433 assessed as reduction in microbial growth after 24 hrs by two-fold serial dilution method; assay type: functional; settings: ATCC 19433, 24 h
Outline: (§1)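 Strains grown overnight in Mueller–Hinton broth at 37 °C, centrifuged and washed twice in sterile water. DMSO stocks were 2-fold serially diluted in MHB (128 to 0.015 μg/mL). Final inoculum was 5 × 10⁴ cfu/mL, incubated 24 h at 37 °C. MIC is the lowest concentration inhibiting growth. Controls were ampicillin, tetracycline, streptomycin and DMSO.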

[2] = system: Proteus hauseri; assay: Antibacterial activity against Proteus hauseri NBRC 3851 assessed as reduction in microbial growth after 24 hrs by two-fold serial dilution method; assay type: functional; settings: NBRC 3851, 24 h; outline: as §1
[3] = system: Klebsiella pneumoniae; assay: Antibacterial activity against Klebsiella pneumoniae ATCC 10031 assessed as reduction in microbial growth after 24 hrs by two-fold serial dilution method; assay type: functional; settings: ATCC 10031, 24 h; outline: as §1
[4] = system: Staphylococcus aureus; assay: Antibacterial activity against Staphylococcus aureus ATCC 25923 assessed as reduction in microbial growth after 24 hrs by two-fold serial dilution method; assay type: functional; settings: ATCC 25923, 24 h; outline: as §1
[5] = system: Escherichia coli; assay: Antibacterial activity against Escherichia coli ATCC 25922 assessed as reduction in microbial growth after 24 hrs by two-fold serial dilution method; assay type: functional; settings: ATCC 25922, 24 h; outline: as §1
[6] = system: Salmonella enterica; assay: Antibacterial activity against Salmonella enterica ATCC 14028 assessed as reduction in microbial growth after 24 hrs by two-fold serial dilution method; assay type: functional; settings: ATCC 14028, 24 h; outline: as §1
[7] = system: Enterococcus faecium; assay: Antibacterial activity against Enterococcus faecium ATCC 19434 assessed as reduction in microbial growth after 24 hrs by two-fold serial dilution method; assay type: functional; settings: ATCC 19434, 24 h; outline: as §1
[8] = system: HCT-116; assay: Antiproliferative activity against human HCT116 cells assessed as reduction in cell viability by sulforhodamine B assay; assay type: functional, cell-based
Outline: (§2)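 Cells kept in RPMI 1640 with 10% heat-inactivated FBS plus penicillin, streptomycin and amphotericin B, at 37 °C and 5% CO₂. Cells seeded in 96-well plates and treated for the indicated times; zero-day controls read after 30 min. Fixed, stained with 0.4% SRB in 1% acetic acid, dye dissolved in 10 mM Tris pH 10.0, A515 read. IC50 by nonlinear regression.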

[9] = system: K562; assay: Antiproliferative activity against human K562 cells assessed as reduction in cell viability by sulforhodamine B assay; assay type: functional, cell-based; outline: as §2
[10] = system: Aspergillus fumigatus; assay: Growth inhibition of Aspergillus fumigatus HIC 6094; assay type: functional, organism-based
[11] = system: SK-HEP1; assay: Antiproliferative activity against human SKHEP1 cells assessed as reduction in cell viability by sulforhodamine B assay; assay type: functional, cell-based
Outline: (§3)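 Cells kept in DMEM with 10% heat-inactivated FBS plus penicillin, streptomycin and amphotericin B, at 37 °C and 5% CO₂. SRB assay: cells seeded in 96-well plates and treated for the indicated times, with 30-min zero-day controls. Fixed, stained with 0.4% SRB in 1% acetic acid, solubilized in 10 mM Tris pH 10.0, absorbance at 515 nm. IC50 by nonlinear regression.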

[12] = system: Bacillus thuringiensis; assay: Antibacterial activity against Bacillus thuringiensis KACC 10168 assessed as reduction in microbial growth after 24 hrs by two-fold serial dilution method; assay type: functional; settings: KACC 10168, 24 h
Outline: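 Bacteria grown overnight in tryptic soy broth at 28 °C, centrifuged and washed twice in sterile water. Compounds in DMSO were serially diluted 2-fold in TSB from 128 to 0.015 μg/mL. Final inoculum was 5 × 10⁴ cfu/mL, incubated 24 h at 28 °C. MIC taken as the lowest concentration inhibiting growth. Controls were ampicillin, tetracycline, streptomycin and DMSO.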

[13] = system: Candida albicans; assay: Growth inhibition of Candida albicans ATCC 10231; assay type: functional, organism-based
[14] = system: SNU-638; assay: Antiproliferative activity against human SNU638 cells assessed as reduction in cell viability by sulforhodamine B assay; assay type: functional, cell-based; outline: as §2
[15] = system: Trichophyton mentagrophytes; assay: Growth inhibition of Trichophyton mentagrophytes IFM 40996; assay type: functional, organism-based
[16] = system: MDA-MB-231; assay: Antiproliferative activity against human MDA-MB-231 cells assessed as reduction in cell viability by sulforhodamine B assay; assay type: functional, cell-based; outline: as §3
[17] = system: A549; assay: Antiproliferative activity against human A549 cells assessed as reduction in cell viability by sulforhodamine B assay; assay type: functional, cell-based; outline: as §2
[18] = system: Trichophyton rubrum; assay: Growth inhibition of Trichophyton rubrum NBRC 9185; assay type: functional, organism-based

In the case of `CC1(C)S[C@@H]2[C@H](NC(=O)[C@H](N)c3ccccc3)C(=O)N2[C@H]1C(=O)O` [AMPICILLIN], the MIC [1] was 0.5 mg/L, the MIC [2] was 0.03 mg/L and the MIC [3] was over 130 mg/L. For the same molecule, the MIC [4] was 0.17 mg/L, the MIC [5] was 16 mg/L and the MIC [6] was 0.25 mg/L. For the same molecule, the MIC [7] was 1 mg/L.

With `C[C@@H]1\C=C/C=C/C=C\C=C\C=C\C(=O)C2=C(O)C(=O)C[C@@]2(C)/C=C/C=C\C=C/C(=O)NC1` the MIC [1] was 32 mg/L, the MIC [2] was 0.025 mg/L and the pIC50 [8] was 6.66. For the same molecule, the pIC50 [9] was 6.13, the “growth inhibition (GI)” value [10] was “inactive” and the pIC50 [11] was 6.49. For the same molecule, the MIC [12] was 3.2 mg/L, the MIC [3] was over 130 mg/L and the “growth inhibition (GI)” value [13] was “inactive”. It also gave an MIC [4] of 0.025 mg/L, an MIC [5] of over 130 mg/L and a pIC50 [14] of 6.42. For the same molecule, the “growth inhibition (GI)” value [15] was “inactive”, the pIC50 [16] was 6.18 and the pIC50 [17] was 6.55. For the same molecule, the MIC [6] was 0.083 mg/L, the MIC [7] was 5.3 mg/L and the “growth inhibition (GI)” value [18] was “inactive”.

Molecule `COc1cc([C@@H]2c3cc4c(cc3[C@@H](O[C@@H]3O[C@@H]5CO[C@@H](C)O[C@H]5[C@H](O)[C@H]3O)[C@H]3COC(=O)[C@H]23)OCO4)cc(OC)c1O` [ETOPOSIDE] has a pIC50 [8] of 5.87, a pIC50 [9] of 6.01 and a pIC50 [11] of 6.42. For the same molecule, the pIC50 [14] was 6.28, the pIC50 [16] was 5.48 and the pIC50 [17] was 6.22.

`CN[C@@H]1[C@H](O[C@H]2[C@H](O[C@H]3[C@H](O)[C@@H](O)[C@H](N=C(N)N)[C@@H](O)[C@@H]3N=C(N)N)O[C@@H](C)[C@]2(O)C=O)O[C@@H](CO)[C@H](O)[C@H]1O` [STREPTOMYCIN] gave an MIC [12] of 130 mg/L.

`CC1=C/C[C@@H](O)CC(=O)/C=C/C=C/C=C\C=C\C=C/[C@@H](C)CNC(=O)\C=C/C=C\C=C\1` showed an MIC [1] of over 130 mg/L, an MIC [2] of 130 mg/L and a pIC50 [8] of 6.00. For the same molecule, the pIC50 [9] was 6.02, the pIC50 [11] was 5.73 and the MIC [12] was 380 mg/L. For the same molecule, the MIC [3] was over 130 mg/L, the MIC [4] was over 130 mg/L and the MIC [5] was over 130 mg/L. It also gave a pIC50 [14] of 6.07, a pIC50 [16] of 6.00 and a pIC50 [17] of 6.11. It also gave an MIC [6] of 130 mg/L and an MIC [7] of 130 mg/L.

With `CC1=C\C[C@@H](O)CC(=O)/C=C/C=C/C=C\C=C\C=C/[C@@H](C)CNC(=O)\C=C/C=C/C=C/1` the “growth inhibition (GI)” value [10] was “inactive”, the “growth inhibition (GI)” value [13] was “inactive” and the “growth inhibition (GI)” value [15] was “inactive”. For the same molecule, the “growth inhibition (GI)” value [18] was “inactive”.

Work on `CN(C)[C@@H]1C(O)=C(C(N)=O)C(=O)[C@@]2(O)C(O)=C3C(=O)c4c(O)cccc4[C@@](C)(O)[C@H]3C[C@@H]12` [TETRACYCLINE] yielded an MIC [3] of 0.44 mg/L.
